The record followed here is the array DNA melting data of Ke et al. (doi:10.1101/2024.01.08.574731).

Data set [1] is described as follows: folding enthalpy; higher = less favourable; fluorescence melt of hairpins on a sequencing array, two-state fit. Conditions: sodium 0.088 M. The gist of the method: (§1)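 Cy3 fluorescence of library hairpins on a sequenced MiSeq flow cell, with annealed Cy3 and quencher oligos, was imaged in 50 mM Na-HEPES pH 8.0, 25 mM NaCl in 2.5 °C steps up to 60 °C. Signals were normalised to pre-quench Cy3 and to control variants. Melting temperature and folding enthalpy came from bootstrapped two-state fits, inverse-variance combined over four replicates. Fitted temperatures were raised by 9.35 °C to match UV melts.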

Data set [2] can be described thus: melting temperature; fluorescence melt of hairpins on a sequencing array, two-state fit, raised by 9.35 °C to match UV melts. Conditions: sodium 0.088 M. The gist of the method:
as §1

On to GATCACAGCGTGATC ((((((...)))))), for which, in data set [1], the folding enthalpy is -42 kcal/mol. Moreover, in data set [2], the Tm was determined as 61.9 °C.

Regarding GCTGATGGAAACATTAGC (((.(((....))).))), the folding enthalpy in data set [1] was -37.4 kcal/mol. Besides, the Tm in data set [2] is 46.5 °C.

For the sequence GATTGGGGAAACTCAATC (((((.(....).))))), in data set [1], the folding enthalpy was -33.5 kcal/mol. The Tm in data set [2] was 41.9 °C.

Take GCATGCCGAAAGGCTGC (((.(((....)))))): the folding enthalpy in data set [1] was -21.6 kcal/mol. The Tm in data set [2] came to 65.7 °C.

Take GCATAGCGAAAGCAATGC ((((.((....)).)))): the folding enthalpy in data set [1] was -23.1 kcal/mol. Moreover, in data set [2], the Tm worked out at 60.4 °C.

On to GCGACAACGAAAGTTCGC (((..(((....)))))), for which the folding enthalpy in data set [1] was -28.6 kcal/mol. The Tm in data set [2] amounted to 49.4 °C.

For GTGGTGGGAAACCACCGC (.(((((....))))).), in data set [1], the folding enthalpy is -29.4 kcal/mol. Moreover, the Tm in data set [2] came to 60.5 °C.

Regarding GCACTGGGAAACTAGTGC (((((.(....).))))), the folding enthalpy in data set [1] was -38.9 kcal/mol. For the same sequence, in data set [2], the Tm was determined as 53.2 °C.

Regarding GATTTACGAAAGTACATC (((.(((....))).))), in data set [1], the folding enthalpy was -19.9 kcal/mol. Besides, the Tm in data set [2] is 35.6 °C.

For the sequence GTTCAAGGAAACTTGAAC (((((((....))))))), the folding enthalpy in data set [1] is -46.1 kcal/mol. Also, the Tm in data set [2] was 53.9 °C.

Consider GACTGTGCGAAAGCAGTC (((..(((....)))))), for which the folding enthalpy in data set [1] is -18 kcal/mol. The Tm in data set [2] came out at 45.1 °C.

For the sequence GACGTCCGAAAGGAAGTC (((.(((....))).))), in data set [1], the folding enthalpy was -34.7 kcal/mol. The Tm in data set [2] came to 54.7 °C.

As for GATCTGCGACAGATC ((((((...)))))), the folding enthalpy in data set [1] is -26.2 kcal/mol. Further, the Tm in data set [2] worked out at 47.3 °C.

For GGGCTAACGAAAGTTCCC (((..(((....)))))), the folding enthalpy in data set [1] is -16.7 kcal/mol. The Tm in data set [2] turned out to be 34.9 °C.

Consider GCCTGCGAAAGCATTGGC ((((((....)))..))), for which the folding enthalpy in data set [1] was -21.2 kcal/mol. Moreover, in data set [2], the Tm came out at 50.9 °C.

GTGTCGGGAAACCGATGC (..((((....))))..): the folding enthalpy in data set [1] was -23.8 kcal/mol. Moreover, in data set [2], the Tm was 46 °C.

In the case of GGGGTCGGAAACGATCCC (((.(((....))).))), the folding enthalpy in data set [1] was -48.4 kcal/mol. Also, the Tm in data set [2] is 59.7 °C.

In the case of GCGGTCTGCCGC ((((....)))), in data set [1], the folding enthalpy is -22.7 kcal/mol. Further, the Tm in data set [2] was 62.1 °C.

With GGCATTCGAAAGAAGCC (((.(((....)))))), the folding enthalpy in data set [1] was -25 kcal/mol. In data set [2], the Tm was found to be 48.5 °C.

Turning to GAACGCGAAAGCGCTTC ((((((....))).))), the folding enthalpy in data set [1] was -14.3 kcal/mol. In data set [2], the Tm was found to be 48.6 °C.

GATGCCGAAAGGCGATC ((((((....))).))): the folding enthalpy in data set [1] is -15.1 kcal/mol. The Tm in data set [2] came out at 50.6 °C.

As to GAAGTCCGAAAGGAGTTC (((.(((....))).))), in data set [1], the folding enthalpy was -33.7 kcal/mol. Also, in data set [2], the Tm worked out at 55.2 °C.

With GAGATGGCGAAAGCCCTC (((..(((....)))))), the folding enthalpy in data set [1] was -10.3 kcal/mol. Besides, the Tm in data set [2] is 32.8 °C.

On to GAACTCGCGAAAGCGTTC (((..(((....)))))), for which, in data set [1], the folding enthalpy is -12.5 kcal/mol. Besides, in data set [2], the Tm was 27.4 °C.

On to GTCTAACGAAAGTTCGAC (((.(((....))).))), for which the folding enthalpy in data set [1] is -28.3 kcal/mol. Besides, the Tm in data set [2] came out at 43.2 °C.

As for ACATTGAAAAATGT (((((....))))), the folding enthalpy in data set [1] is -13.4 kcal/mol. The Tm in data set [2] came out at 32.9 °C.

Turning to GCCCGGCGAAAGCGGTGC ((.(.((....)).).)), the folding enthalpy in data set [1] was -15.6 kcal/mol. Also, the Tm in data set [2] was 56.5 °C.

On to GACCACCCGAAAGGGGTC (((..(((....)))))), for which the folding enthalpy in data set [1] was -13.1 kcal/mol. Besides, in data set [2], the Tm was found to be 46.5 °C.

For the sequence GGAGATGGAAACGTTTCC (((.(.(....).).))), the folding enthalpy in data set [1] is -16.5 kcal/mol. In addition, the Tm in data set [2] was found to be 32.9 °C.

On to GATCAAAACCTTGATC ((((((....)))))), for which the folding enthalpy in data set [1] is -32.5 kcal/mol. In data set [2], the Tm is 44.4 °C.

Turning to GTGTATCGAAAGATCCAC (((.(((....))).))), the folding enthalpy in data set [1] is -33.5 kcal/mol. Further, the Tm in data set [2] was 41.2 °C.

As to GTTCTCGGAAACGAAAAC (((.(((....))).))), the folding enthalpy in data set [1] is -20 kcal/mol. Further, in data set [2], the Tm was determined as 29.3 °C.

GCGTTATCACGC ((((....)))): the folding enthalpy in data set [1] is -22.5 kcal/mol. In addition, in data set [2], the Tm was found to be 50.6 °C.

Regarding GACGGTCCGAAAGGAGTC (((..(((....)))))), the folding enthalpy in data set [1] was -14.2 kcal/mol. Also, in data set [2], the Tm came to 34.2 °C.

GCGATACGTCGC ((((....)))): the folding enthalpy in data set [1] is -30.6 kcal/mol. In addition, the Tm in data set [2] stood at 54.4 °C.

As to GATCTTTTATAAGATC ((((((....)))))), the folding enthalpy in data set [1] is -34.5 kcal/mol. Moreover, the Tm in data set [2] is 44.1 °C.

Take GCATATTCGAAAGAATGC (((..(((....)))))): in data set [1], the folding enthalpy was -18.7 kcal/mol. Further, the Tm in data set [2] stood at 34 °C.
